Measurements published in ChEMBL document CHEMBL1944564, “Discovery of a novel and potent class of F. tularensis enoyl-reductase (FabI) inhibitors by molecular shape and electrostatic matching” (J Med Chem, 2012).
In brackets after ≈: the same amount, converted by molar mass.

Tests used:
[1] = Inhibition of N-terminus His-tagged Francisella tularensis subsp. Tularensis Schu4 […] expressed in Escherichia coli […] cells assessed as conversion of crotonyl-CoA and NADH to butyryl-CoA and NAD+ preincubated for 30 mins by measured fluorescence analysis; set-up: species or system Francisella tularensis subsp. tularensis SCHU S4
Summary of the method: (§1)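 Recombinant N-terminal His-tagged F. tularensis FabI, expressed in E. coli BL21(DE3) and purified by Ni-affinity and size exclusion to >98%, was used at 0.2 μM. Inhibitor in DMSO was preincubated 30 min, then 200 μM crotonyl-CoA was added. The rate of decrease in NADH fluorescence (ex 340/em 450 nm) gave % inhibition versus a DMSO control.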

Bacillus anthracis = assay: Antibacterial activity against Bacillus anthracis after overnight incubation; assay type: functional
Escherichia coli [2] = assay: Antibacterial activity against Escherichia coli BW251113 after overnight incubation; assay type: functional
Summary of the method: (§2)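 Broth microdilution in LB with 2-fold serial dilutions of compound and ciprofloxacin as control.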

Escherichia coli [3] = assay: Antibacterial activity against Escherichia coli BW251113 harboring TolC deletion mutation after overnight incubation; assay type: functional
Yersinia pestis = assay: Antibacterial activity against Yersinia pestis after overnight incubation; assay type: functional
Staphylococcus aureus [4] = assay: Antibacterial activity against Staphylococcus aureus after overnight incubation; assay type: functional; summary of the method: as §2
Francisella tularensis = assay: Antibacterial activity against Francisella tularensis after overnight incubation; assay type: functional
DL21 (DE3) = assay: Inhibition of N-terminus His-tagged Francisella tularensis subsp. Tularensis Schu4 […] expressed in Escherichia coli […] cells assessed as conversion of crotonyl-CoA and NADH to butyryl-CoA and NAD+ preincubated at 100 uM for 30 mins by fluorescence analysis; settings: Francisella tularensis subsp. tularensis SCHU S4; summary of the method: as §1
Staphylococcus aureus [5] = assay: Antibacterial activity against methicillin-resistant Staphylococcus aureus after overnight incubation; assay type: functional; summary of the method: as §2

COc1ccc(Cn2cnc3ccccc32)cc1
IC50 [1]: 38 µM

Brc1ccc(Cn2cnc3ccccc32)cc1
IC50 [1]: 27.4 µM

Clc1ccc(Cn2cnc3ccccc32)c(Cl)c1
IC50 [1]: 22 µM

Cc1cc2ncn(Cc3ccc(Cl)cc3)c2cc1C
IC50 [1]: 0.3 µM
MIC (Bacillus anthracis): > 50 µg/mL
MIC (Escherichia coli [2]): > 50 µg/mL
MIC (Escherichia coli [3]): 12.5 µg/mL (≈ 46.2 µM)
MIC (Yersinia pestis): > 50 µg/mL
MIC (Staphylococcus aureus [4]): > 50 µg/mL
MIC (Francisella tularensis): 15.6 µg/mL (≈ 57.6 µM)

Nc1ncc(Cc2ccc(Cl)cc2)s1
IC50 [1]: 63 µM
inhibition (DL21 (DE3)): 49%

Clc1ccc(Cn2cnc3ccccc32)cc1
IC50 [1]: 27 µM
inhibition (DL21 (DE3)): 70%

Cc1cc2ncn(Cc3ccc(Cl)cc3Cl)c2cc1C
IC50 [1]: 0.7 µM
MIC (Bacillus anthracis): > 38 µg/mL
MIC (Escherichia coli [2]): > 200 µg/mL
MIC (Escherichia coli [3]): 19 µg/mL (≈ 62.3 µM)
MIC (Staphylococcus aureus [5]): 38 µg/mL (≈ 125 µM)
MIC (Yersinia pestis): > 38 µg/mL
MIC (Staphylococcus aureus [4]): 38 µg/mL (≈ 125 µM)
MIC (Francisella tularensis): 4.3 µg/mL (≈ 14.1 µM)

Fc1ccc(Cn2cnc3ccccc32)cc1
IC50 [1]: > 100 µM

Clc1cccc(Cn2cnc3ccccc32)c1
IC50 [1]: 85 µM

Cc1nc2ccccc2n1Cc1ccc(Cl)c(Cl)c1
IC50 [1]: 3.2 µM
MIC (Bacillus anthracis): 25 µg/mL (≈ 85.9 µM)
MIC (Escherichia coli [2]): 50 µg/mL (≈ 172 µM)
MIC (Escherichia coli [3]): 25 µg/mL (≈ 85.9 µM)
MIC (Yersinia pestis): ≥ 50 µg/mL
MIC (Staphylococcus aureus [4]): 50 µg/mL (≈ 172 µM)
MIC (Francisella tularensis): 9.4 µg/mL (≈ 32.3 µM)

Cc1ccc(Cn2cnc3ccccc32)cc1
IC50 [1]: 90 µM

Cc1cc2ncn(C(=O)c3cccc(Cl)c3)c2cc1C
IC50 [1]: > 100 µM

Nc1nc2ccccc2n1Cc1ccc(Cl)cc1
IC50 [1]: > 100 µM

Cc1cc2ncn(Cc3ccc(Cl)c(Cl)c3)c2cc1C
IC50 [1]: 0.3 µM
MIC (Bacillus anthracis): 9.4 µg/mL (≈ 30.8 µM)
MIC (Escherichia coli [2]): > 200 µg/mL
MIC (Escherichia coli [3]): 6.25 µg/mL (≈ 20.5 µM)
MIC (Staphylococcus aureus [5]): 50 µg/mL (≈ 164 µM)
MIC (Yersinia pestis): ≥ 50 µg/mL
MIC (Staphylococcus aureus [4]): 25 µg/mL (≈ 81.9 µM)
MIC (Francisella tularensis): 7.8 µg/mL (≈ 25.6 µM)

O=C(c1ccc(Cl)cc1)n1cnc2ccccc21
IC50 [1]: > 100 µM

c1ccc(Cn2cnc3ccccc32)cc1
IC50 [1]: > 100 µM

Clc1ccc(Cn2cnc3ccccc32)cc1Cl
IC50 [1]: 4.7 µM
MIC (Bacillus anthracis): 50 µg/mL (≈ 180 µM)
MIC (Escherichia coli [2]): > 200 µg/mL
MIC (Escherichia coli [3]): 25 µg/mL (≈ 90.2 µM)
MIC (Staphylococcus aureus [5]): 50 µg/mL (≈ 180 µM)
MIC (Yersinia pestis): 25 µg/mL (≈ 90.2 µM)
MIC (Staphylococcus aureus [4]): 50 µg/mL (≈ 180 µM)
MIC (Francisella tularensis): 17.2 µg/mL (≈ 62.1 µM)

O=C(NC(=O)c1cc(-c2ccc(Cl)cc2)oc1C(F)(F)F)c1ccccc1O
inhibition (DL21 (DE3)): 39%
